Source: PubChem BioAssay
S100A4 MyoIIA = inhibitors of S100A4-myosin IIA peptide binding, primary screen, biochemical, fluorescence polarization, TAMRA-MyoIIA peptide. AID 652163, 2013. 360,000 tested, 0.14% active. inhibition, % at 10.7 µM. Protein S100-A4 (Homo sapiens), P26447;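 active = mean inhibition of at least 70% across replicates, with every replicate also reaching that level; inconclusive = mean inhibition reaches 70% but some replicates fall short; inactive = mean inhibition below 70%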
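System – human S100A4 monomer protein, biochemical binding assay · Buffer or medium – Calcium-containing HEPES buffer, pH 7.2 · Timing – 5 min between mix addition and reading · Also added – TAMRA-labelled myosin IIA heavy-chain peptide probe, 5 nM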
HIV Env fusion = inhibitors of HIV-1 Env-driven cell-cell fusion, primary screen, HeLa-JRFL effector, CEM21 target cells, luciferase | inhibition, % at 12.3 µM | 360,000 tested, 1.1% active | AID 651610, 2012;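 active = mean replicate inhibition score of at least 50 and every replicate individually at or above 50; inconclusive = only one of the two criteria met; inactive = mean below 50 and not all replicates reaching 50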;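 also: 0% = plate neutral controls and 100% = maraviroc near 300 nM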
FGF22 binding = binders of human FGF22 protein, primary screen, FGF22 synaptogenesis inhibitor project, biophysical, thermal shift, single point. activity (Tm shift, normalised), % at 9.99 µM. Fibroblast growth factor 22 (Homo sapiens), Q9HCT0. AID 651658, 2012. 340,000 tested, 1.5% active. recombinant FGF22 thermal shift, SYPRO orange fluorescence; percent of sucrose octasulfate shift, DMSO zero;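 active = mean Tm shift, scaled 0 neutral to 100 positive control, at about 1.3% or above, every replicate too, limit read from the data; inconclusive = no clear call, values can overlap the other calls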
E-selectin induc = E-selectin induction in HUVECs, primary screen, imaging, HUVEC, immunofluorescence imaging, single point; P16581; normalized: neutral wells 0, TNF-alpha wells 100; activation, % at 7.58 µM; 260,000 tested, 0.37% active; AID 686992, 2013;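 active = mean E-selectin-positive cell signal at least 10% of the positive control, reached in at least 60% of replicates, without over 20% cell loss; inconclusive = no rule given, readout overlaps actives, possibly toxicity-flagged; inactive = the rest, including those meeting only one limit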
Target sequence (P16581 whole entry, looked up): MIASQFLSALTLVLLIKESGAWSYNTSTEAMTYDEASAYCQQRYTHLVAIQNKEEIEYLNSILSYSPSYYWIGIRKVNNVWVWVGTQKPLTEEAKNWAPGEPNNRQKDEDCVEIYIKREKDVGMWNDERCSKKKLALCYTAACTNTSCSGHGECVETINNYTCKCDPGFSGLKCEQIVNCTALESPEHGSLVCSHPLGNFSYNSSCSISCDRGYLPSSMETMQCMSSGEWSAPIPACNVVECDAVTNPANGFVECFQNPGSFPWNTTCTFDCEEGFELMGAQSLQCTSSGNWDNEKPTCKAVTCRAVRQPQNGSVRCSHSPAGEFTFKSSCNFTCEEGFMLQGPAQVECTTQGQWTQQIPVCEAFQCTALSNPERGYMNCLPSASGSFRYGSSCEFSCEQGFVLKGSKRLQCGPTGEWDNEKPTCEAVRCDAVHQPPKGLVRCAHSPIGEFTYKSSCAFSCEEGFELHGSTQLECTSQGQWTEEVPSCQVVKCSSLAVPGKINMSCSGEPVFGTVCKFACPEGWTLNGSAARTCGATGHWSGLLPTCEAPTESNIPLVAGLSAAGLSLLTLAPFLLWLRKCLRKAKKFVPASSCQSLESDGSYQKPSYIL
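material = human umbilical vein endothelial cells (HUVEC), E-selectin induction | quantity = 3,000 cells/well | medium = EGM-2 growth medium on 0.1% gelatin-coated wells | technique = immunofluorescence imaging | read-out basis = % PE-positive cells | control set = TNF-alpha positive control, DMSO neutral control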
F508del corr = F508del CFTR correction, initial screen, CFBE line, single point; CFBE cells, YFP halide quenching; stimulated with forskolin plus potentiator P3; % fluorescence drop versus neutral controls; activity (quench increase), % at 7.58 µM; 350,000 tested, 0.36% active; AID 720511, 2013;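 active = mean added fluorescence quench of at least 8% versus neutral control, with both replicates also reaching 8%; inconclusive = only one of the mean or replicate conditions met; inactive = mean below 8% and not both replicates reaching 8%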;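 also: cells transiently co-express mutant CFTR-F508del with the halide-sensitive YFP; corrector assay measuring rescue of mutant channel to the surface after 24 h compound exposure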
An asterisk follows results filed as active; ! = not confirmed by another sample; [ ] = remark or other dose. Shown are actives, neighbours in structure and some others; about 2.7% of the full set was active somewhere.

Screening O=C(c1ccc(C(F)(F)F)cc1)C1CCCN(C(=O)Cn2cncn2)C1 (stereo not given) returned S100A4 MyoIIA -3, HIV Env fusion -6, FGF22 binding 0 and F508del corr 1.
Screening CSc1c(-c2ccccc2)nc2ccccc2c1C(=O)O returned HIV Env fusion 11.
`O=[N+]([O-])c1ccccc1Nc1c2ccccc2nc2ccccc12` gave S100A4 MyoIIA -4, HIV Env fusion 62*, FGF22 binding 0, E-selectin induc 4 and F508del corr -3.
CC[C@]1(C(=O)OC)[C@H]2C(=O)N(Cc3ccccc3)C(=O)[C@H]2[C@H]2CN=C(SCc3ccc(C)cc3)N21 was read as S100A4 MyoIIA 3, HIV Env fusion 69*, FGF22 binding 0 and F508del corr 0.
C[C@H](CO)N1C[C@H](C)[C@@H](CN(C)C(=O)NC2CCCCC2)Oc2c(cccc2N(C)C)C1=O was read as S100A4 MyoIIA 22, HIV Env fusion 85*!, FGF22 binding 0, E-selectin induc 0 and F508del corr -2.
For Cc1noc(C)c1CSc1nc2ccccc2c(=O)n1-c1ccc(Cl)cc1 the results were HIV Env fusion 62*.
CCOC(=O)c1oc2cc(O)c(CC)cc2c(=O)c1-c1ccc2c(c1)OCCO2 was read as S100A4 MyoIIA -9, HIV Env fusion -1, FGF22 binding 0, E-selectin induc 0 and F508del corr 1.
Cc1cccc(NC(=O)CSc2nnnn2C)n1 was read as HIV Env fusion -51 and E-selectin induc 0.
For Cc1ccc(C(=O)NCCSc2ccc(Cl)cc2)cc1S(=O)(=O)Nc1ccccc1 the results were S100A4 MyoIIA -2, FGF22 binding 1 and F508del corr -4.
C/C(O)=C(/C=NCC(=O)O)C(=O)Nc1nccs1 was read as S100A4 MyoIIA -11, HIV Env fusion -9, FGF22 binding 43* and F508del corr 1.
Screening C[C@@H]1CN([C@H](C)CO)S(=O)(=O)c2ccc(C3=CCCCC3)cc2O[C@H]1CN(C)Cc1ccncc1 returned S100A4 MyoIIA 4, HIV Env fusion 37[16.7 µM], FGF22 binding -1, E-selectin induc 1 and F508del corr -2.
`COC(=O)C1=C(O)/C(=C\c2cc(C)n(-c3ccccc3F)c2C)N=C1C` gave S100A4 MyoIIA -13, HIV Env fusion -11, FGF22 binding 0 and F508del corr 7.
`COCCn1c(SCC(=O)Nc2ccc(Cl)c(S(=O)(=O)N(C)C)c2)nc2ccccc21` gave HIV Env fusion 60*.
`COc1cccc(NC(=O)COc2coc(CN3CCN(c4ccccc4)CC3)cc2=O)c1` gave S100A4 MyoIIA -1, FGF22 binding 0 and F508del corr -2.
C=CCC[C@@H](Cc1ccc(F)cc1)C(=O)OC[C@@H](C)NC(=O)[C@@H](CC=C)CC(=O)N[C@H](CO)Cc1ccccc1 was read as S100A4 MyoIIA -1, HIV Env fusion -6, FGF22 binding 1.4*, E-selectin induc 0 and F508del corr 1.
Screening C=CCC[C@@H](Cc1ccc(F)cc1)C(=O)OC[C@@H](NC(=O)[C@H](CC=C)CC(=O)NCCO)C(C)(C)C returned S100A4 MyoIIA -4, HIV Env fusion 102*, FGF22 binding 0, E-selectin induc 0 and F508del corr 0.
Screening COc1ccc(NC(=O)N(C)C[C@H]2Oc3ccc(NC(=O)CCN4CCOCC4)cc3CC(=O)N([C@H](C)CO)C[C@H]2C)cc1 returned S100A4 MyoIIA 4, FGF22 binding 0 and F508del corr -1.
`CC1C2CCC(C2)C1OC(=O)c1ccccc1C(=O)O` (stereo not given) gave S100A4 MyoIIA 2, HIV Env fusion 11, FGF22 binding 44*, E-selectin induc 0 and F508del corr 9.4*.
CCC(=O)Nc1ccc2c(c1)C(=O)N(C)C[C@H](OC)[C@H](C)CN(C(=O)CN(C)C)[C@@H](C)CO2 was read as E-selectin induc 0 and F508del corr 1.
`C[C@H](CO)N1C[C@H](C)[C@@H](CN(C)C(=O)Nc2ccccc2)Oc2ccc(NS(=O)(=O)c3ccc(Cl)cc3)cc2CC1=O` gave S100A4 MyoIIA -28, FGF22 binding 0, E-selectin induc 0 and F508del corr 0.
`C[C@@H]1CN([C@H](C)CO)C(=O)c2cc(NC(=O)CCC(F)(F)F)ccc2O[C@@H](C)CCCCO[C@H]1CN(C)C(=O)c1ccccc1` gave S100A4 MyoIIA 14, HIV Env fusion 8[16.7 µM], FGF22 binding 0, E-selectin induc 1 and F508del corr 0.
Screening C[C@@H]1CCCCO[C@H](CN(C)Cc2ccc(C(=O)O)cc2)[C@@H](C)CN([C@@H](C)CO)C(=O)c2cc(NC(=O)CCC(F)(F)F)ccc2O1 returned S100A4 MyoIIA 1, HIV Env fusion -23[16.7 µM], FGF22 binding 0, E-selectin induc 0 and F508del corr 0.
Screening COC(=O)c1cccc(C#CC(NP(=O)(c2ccccc2)c2ccccc2)c2ccccc2)c1 (stereo not given) returned S100A4 MyoIIA -18, HIV Env fusion -6, FGF22 binding 0, E-selectin induc 0 and F508del corr -1.
Screening Cc1cc(C)nc(-n2ncc(C#N)c2N)n1 returned S100A4 MyoIIA 1, HIV Env fusion -4 and FGF22 binding 0.
COc1ccc(C(=O)Nc2cc(Cl)ccc2N2CCOCC2)cc1S(=O)(=O)N1CCOCC1 was read as S100A4 MyoIIA -8, HIV Env fusion 9, FGF22 binding 0, E-selectin induc 0 and F508del corr 2.
COc1ccc2c(c1)-c1c(ssc1=S)C(C)(C)N2 was read as HIV Env fusion 62*.
